PMI activator = increases human mannose-6-phosphate isomerase activity. purified human PMI, coupled resazurin fluorescence, 20 min; active compounds read high; 1 = vehicle control, 0 substrate-free wells. activation factor at 20 µM. 190,000 tested, 0.005% active. P34949;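 active means activation factor of 2 or more at 20 µM, relative to plate controls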
Target sequence (P34949 whole entry, looked up): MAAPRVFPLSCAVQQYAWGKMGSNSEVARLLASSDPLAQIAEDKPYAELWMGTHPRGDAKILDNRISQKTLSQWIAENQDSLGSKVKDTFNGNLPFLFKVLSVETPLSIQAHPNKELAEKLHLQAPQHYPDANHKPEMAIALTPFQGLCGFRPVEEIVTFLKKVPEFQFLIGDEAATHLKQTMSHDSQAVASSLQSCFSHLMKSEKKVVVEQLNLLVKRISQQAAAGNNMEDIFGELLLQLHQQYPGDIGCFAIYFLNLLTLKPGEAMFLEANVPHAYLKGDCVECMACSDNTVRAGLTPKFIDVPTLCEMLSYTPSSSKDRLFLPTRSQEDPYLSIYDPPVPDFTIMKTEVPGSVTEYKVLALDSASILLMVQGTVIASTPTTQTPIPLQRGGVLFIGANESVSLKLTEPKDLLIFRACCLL
m-calpain inh = blocks pig calpain II enzyme activity; AID 1236; 220,000 tested, 0.37% active; inhibition, % at 16 µM; purified calpain II, fluorogenic peptide substrate, 30 min;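 active means inhibition above about 50%, limit read from the data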
Rad51 HR inh = blocks human Rad51 in homologous recombination. Q06609. hRad51 DNA strand exchange, fluorescence dequenching. inhibition, % at 10 µM. 200,000 tested, 0.085% active. AID 1385;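 active means inhibition above 40% at the single screening dose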;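 further: 0% = DMSO control wells and 100% = blanks with heterologous ssDNA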
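System: hRad51 filaments on single-stranded DNA; reagent: Fluorescein- and BHQ1-tagged 47-mer duplex; compound dosing: one concentration, 10 µM final; timing: filaments 15 min 37 °C, then compound 30 min; measured by: fluorescein emission 520 nm, excitation 485 nm; benchmarks: per-plate controls and blanks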
PMI act satM6P = increases human PMI activity with near-saturating mannose 6-phosphate | P34949 | coupled PMI enzyme assay, resazurin fluorescence, 20 min; active compounds read high; 1 = untreated enzyme, 0 = substrate-free blank | activation factor at 20 µM | 190,000 tested, 0.34% active | AID 1216;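 active means activation factor of 2 or more at 20 µM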
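Test system – human PMI in coupled enzyme assay · Timing – 20 min incubation at room temperature · Detection – Diaphorase-driven resazurin-to-resorufin fluorescence, excitation 544, emission 590 nm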
HMGR II inh = blocks class II HMG-CoA reductase of Enterococcus faecalis; inhibition, % at 10 µM; purified E. faecalis HMGR, NADPH absorbance 340 nm kinetic; AID 1066; 190,000 tested, 0.41% active;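 active means inhibition above a set limit, the median over all tested compounds plus 3 SD, cut at about 9.5% in these data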;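 further: enzyme runs in reverse so mevalonate oxidation gives rising NADPH absorbance; 0% = complete reaction with DMSO and 100% = background rate lacking mevalonate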
Numbers without * were called inactive; i = inactive; . = no result shown. Most compounds without a hit are left out; they make up all but 1.1% or so of the library.

SMILES | PMI activator | m-calpain inh | Rad51 HR inh | PMI act satM6P | HMGR II inh
C/C(=N\Nc1ccccc1)c1c(O)n(-c2ccccc2)c(=O)[nH]c1=O | . | 10 | 14 | . | .
CC1CCN(C(=O)CCl)CC1 | 1.1 | 9 | . | 1.1 | -3
O=C(/C=C/c1c[nH]c2ccccc12)c1c(O)n(CCc2ccccc2)c(=O)[nH]c1=O | . | 10 | i | . | .
Nc1cncc(C(=O)O)c1 | 1.3 | 5 | 13 | 1 | -5
Cn1c(O)c(C(=O)c2ccccc2)c(=O)n(C)c1=O | 1.1 | 2 | -10 | 1.2 | -1
CCn1nc(-c2ccccc2)nc2c(=O)n(C)c(=O)nc1-2 | 1 | 50 | -31 | 0.9 | -5
CCCNc1nc(OC)nc(N2CC3CC(C2)c2cccc(=O)n2C3)n1 (stereo not given) | 1.1 | -13 | 1 | 1.1 | 9.9*
CC(C)OP(=O)(Oc1ccc(C(O)C(Cl)(Cl)Cl)cc1)OC(C)C (stereo not given) | . | -2 | 0 | . | .
O=C1/C(=C\c2ccc(Cl)c(Cl)c2)N2CCC1CC2 | . | -1 | 13 | . | .
Cc1cc(C=C2C(=O)NC(=S)NC2=O)c(C)n1C1CCCC1 | 1.6 | -7 | -23 | 2.1* | -5
Cc1cc(C)c(C(=O)CN2CCOCC2)c(C)c1 | 1.6 | 4 | 5 | 2.1* | -3
COc1ccc(N/N=C/c2c(O)n(-c3cccc(C)c3)c(=O)[nH]c2=O)cc1 | 1.7 | -18 | -2 | 2.7* | 1
COc1nc(NCC2CCCO2)nc(N2CC3CC(C2)c2cccc(=O)n2C3)n1 (stereo not given) | . | -11 | 7 | . | .
Cc1ccc2c(c1)CC1(CN2C)C(=O)NC(=O)N(C(C)C)C1=O (stereo not given) | 1.7 | -11 | -17 | 2.1* | -3
COc1cccc2c1O[C@H]1C(=O)CC[C@H]3CN(C)CCC231 (stereo not given in full) | . | . | -11 | . | .
COc1ccc(NC2=NC(C)(C)CS2)cc1 | 1 | 7 | -34 | 1.1 | 1
O=C(C1CC(c2ccc(Cl)c(Cl)c2)=NO1)N1CCC2(CC1)OCCO2 (stereo not given) | 0.9 | -1 | -10 | 0.9 | -9
CCCCC1C(=O)NC(=S)NC1=O | 1.6 | 4 | . | 2* | -4
Cc1cc(OCC(=O)Nc2c(C)n(C)n(-c3ccccc3)c2=O)c2c3c(c(=O)oc2c1)CCC3 | 1 | . | . | 0.9 | .
Cc1cc(C=C2C(=O)N(C)C(=S)N(C)C2=O)c(C)n1C1CCCCC1 | 1.1 | -88 | -106 | 1.2 | -2
Cc1ccccc1C1=NCC(=S)Nc2ccc(Cl)cc21 | 0.9 | -6 | 1 | 1 | 10*
Clc1ccc(COC(Cn2ccnc2)c2ccc(Cl)cc2Cl)cc1 (stereo not given) | 1.1 | 39 | -2 | 1.1 | 6
O=C(COC(=O)c1cccc(O)c1)Nc1ccc(Cl)cc1C(=O)c1ccccc1 | 0.8 | 53* | 3 | 0.7 | -9
CCN1C(=O)/C(=C\c2ccc([N+](=O)[O-])s2)C(=O)NC1=S | 1.3 | -11 | 12 | 1.6 | 11*
CCCC(=O)Nc1ccc(N2CCN(CC)CC2)c(Cl)c1 | 1 | -22 | 4 | 1 | -2
SMILES | PMI activator | m-calpain inh | Rad51 HR inh | PMI act satM6P | HMGR II inh
CCCn1cc(C(=O)O)cn1 | 1.1 | 14 | -5 | 1 | 14*
Cc1cc(=O)n(-c2ccccc2)n1-c1ccccc1 | 0.9 | 13 | 14 | 1 | -5
COc1cccc(C2=NOC(C(=O)N3CCC4(CC3)OCCO4)C2)c1 (stereo not given) | 1 | 28 | 87* | 1 | -2
COc1ccc(/C=C2\C(=O)NC(=S)N(C)C2=O)cc1C | 1.7 | 15 | -39 | 2.5* | -2
C/C(=N\Nc1ccccc1)c1c(O)n(C)c(=O)n(C)c1=O | 1.6 | 5 | -1 | 2.5* | 0
Clc1ccc(CSC(Cn2ccnc2)c2ccc(Cl)cc2Cl)cc1 (stereo not given) | 1 | 33 | -1 | 1 | 11*
COc1ccc(N/N=C/c2c(O)n(-c3ccc(C)c(C)c3)c(=O)[nH]c2=O)cc1 | 1.2 | 1 | 3 | 1.2 | 5
Cc1nn(Cc2ccccc2)c(C)c1C=C1C(=O)NC(=S)NC1=O | 1.6 | 2 | -3 | 2.2* | 0
O=C(c1ccccc1)c1cn(CC(=O)N2CCCc3ccccc32)c2ccccc12 | 0.9 | 56* | 2 | 1 | -4
C/C(=N\Nc1ccccc1)c1c(O)n(Cc2ccccc2)c(=O)[nH]c1=O | 1.6 | 2 | 9 | 2.5* | -6
CCCCC/C=C\C/C=C\C/C=C\C/C=C\CCCC(=O)Nc1ccc(O)cc1 | 0.8 | 63* | -2 | 0.9 | 2
CC(C)C[C@H](NC(=O)[C@@H]1CCCN1C(=O)[C@@H](N)Cc1ccc(O)cc1)C(=O)NCC(N)=O | 0.9 | 17 | -2 | 0.9 | 18*
C=CCn1c(O)c(/C=N/N2CCCCC2c2cccnc2)c(=O)[nH]c1=S (stereo not given) | 0.9 | 4 | -13 | 1 | 0
COC(=O)C1=CO[C@@H](C)[C@H]2CN3CC[C@]4(C(=O)Nc5ccccc54)[C@@H]3C[C@H]12 | . | . | 1 | . | .
Cc1nc2c(=O)n(C)c(=O)nc-2n(C)n1 | 0.3 | 26 | . | 0.2 | 10*
O=C(CNC1CCCC1)Nc1ccc(N2CCCCCC2)cc1 | 0.9 | -24 | 6 | 0.7 | -7
Cc1ccc2c(c1)CC1(CN2C)C(=O)NC(=O)N(CCC2=CCCCC2)C1=O (stereo not given) | 1.6 | -6 | 13 | 2.1* | 3

High-throughput results (PubChem BioAssay)
